In assay [1] the target is T1, Toll-like receptor 9 (Mus musculus) (UniProt Q9EQU3).
T1 sequence (whole entry): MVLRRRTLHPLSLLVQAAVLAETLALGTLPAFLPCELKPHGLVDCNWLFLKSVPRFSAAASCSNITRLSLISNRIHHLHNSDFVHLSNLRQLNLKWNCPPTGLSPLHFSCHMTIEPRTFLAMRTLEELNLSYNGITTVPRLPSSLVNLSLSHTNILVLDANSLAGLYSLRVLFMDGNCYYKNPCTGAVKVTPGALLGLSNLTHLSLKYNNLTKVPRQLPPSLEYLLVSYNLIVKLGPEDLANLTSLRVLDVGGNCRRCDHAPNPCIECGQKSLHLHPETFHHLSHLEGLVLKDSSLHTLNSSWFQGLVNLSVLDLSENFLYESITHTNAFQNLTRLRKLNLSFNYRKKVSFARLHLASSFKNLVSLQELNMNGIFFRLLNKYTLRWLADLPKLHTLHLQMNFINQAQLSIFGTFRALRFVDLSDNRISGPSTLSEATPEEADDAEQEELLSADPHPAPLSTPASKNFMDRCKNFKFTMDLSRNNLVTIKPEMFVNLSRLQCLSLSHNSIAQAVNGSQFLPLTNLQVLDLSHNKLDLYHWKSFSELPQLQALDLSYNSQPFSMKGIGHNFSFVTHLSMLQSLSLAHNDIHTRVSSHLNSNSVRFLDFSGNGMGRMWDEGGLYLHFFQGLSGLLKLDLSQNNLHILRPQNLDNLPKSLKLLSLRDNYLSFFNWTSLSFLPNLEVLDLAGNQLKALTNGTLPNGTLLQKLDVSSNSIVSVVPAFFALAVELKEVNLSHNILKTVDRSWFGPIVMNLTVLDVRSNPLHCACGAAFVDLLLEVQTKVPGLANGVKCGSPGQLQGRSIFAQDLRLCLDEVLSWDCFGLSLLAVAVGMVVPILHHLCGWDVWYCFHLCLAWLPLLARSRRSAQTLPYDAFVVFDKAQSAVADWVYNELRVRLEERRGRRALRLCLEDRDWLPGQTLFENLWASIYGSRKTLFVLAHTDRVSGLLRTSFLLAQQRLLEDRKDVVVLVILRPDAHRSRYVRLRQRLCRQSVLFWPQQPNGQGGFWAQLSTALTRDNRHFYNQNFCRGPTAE
In words: Activation of mouse TLR9 expressed in HEK293 assessed as induction of NF-kappaB activity reporter gene assay. The assay is classed as cell-based. For orientation: Reporter assays use an easily measured gene product as a stand-in for the process of interest.

Assay [2] concerns PBMC. In words: Immunomodulatory activity in human PBMC assessed as induction of IL12 at 100 ug/ml after 24 hrs. It counts as functional, cell-based. The method in brief:
(§1)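 Human PBMCs plated at 5 × 10^6 cells/mL; compounds dissolved in PBS added at various concentrations, 37 °C for 24 h. Supernatant cytokines/chemokines quantified with human Luminex multiplex kit.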

In assay [3] the target is T2, Toll-like receptor 7 (Homo sapiens) (UniProt Q9NYK1).
T2 sequence (whole entry): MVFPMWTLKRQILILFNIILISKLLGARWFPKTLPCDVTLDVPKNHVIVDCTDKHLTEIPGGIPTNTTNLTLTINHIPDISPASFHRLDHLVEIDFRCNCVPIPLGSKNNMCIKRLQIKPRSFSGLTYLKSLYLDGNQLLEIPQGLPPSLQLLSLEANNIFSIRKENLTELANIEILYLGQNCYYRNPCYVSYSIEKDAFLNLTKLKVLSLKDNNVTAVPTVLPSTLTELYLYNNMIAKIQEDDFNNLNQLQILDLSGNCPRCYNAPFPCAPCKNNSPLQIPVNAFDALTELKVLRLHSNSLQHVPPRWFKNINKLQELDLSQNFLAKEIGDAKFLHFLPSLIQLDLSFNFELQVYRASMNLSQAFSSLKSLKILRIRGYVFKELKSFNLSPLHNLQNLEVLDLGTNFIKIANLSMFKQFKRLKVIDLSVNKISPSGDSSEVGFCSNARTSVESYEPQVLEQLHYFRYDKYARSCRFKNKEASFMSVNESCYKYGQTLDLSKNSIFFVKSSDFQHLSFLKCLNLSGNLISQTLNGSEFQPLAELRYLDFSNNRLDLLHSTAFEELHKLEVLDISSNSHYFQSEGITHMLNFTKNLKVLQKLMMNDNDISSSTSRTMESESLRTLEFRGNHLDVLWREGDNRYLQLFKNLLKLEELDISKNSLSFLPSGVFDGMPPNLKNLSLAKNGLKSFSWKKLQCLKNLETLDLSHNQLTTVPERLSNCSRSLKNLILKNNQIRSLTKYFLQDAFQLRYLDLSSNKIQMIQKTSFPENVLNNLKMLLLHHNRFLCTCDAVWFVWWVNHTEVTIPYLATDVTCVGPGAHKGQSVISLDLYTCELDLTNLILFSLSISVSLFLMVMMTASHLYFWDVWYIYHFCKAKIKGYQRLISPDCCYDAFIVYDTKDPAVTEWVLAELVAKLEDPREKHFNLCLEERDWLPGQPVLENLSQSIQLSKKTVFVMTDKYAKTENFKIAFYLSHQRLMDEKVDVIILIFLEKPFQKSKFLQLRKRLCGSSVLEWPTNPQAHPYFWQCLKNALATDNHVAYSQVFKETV
Kind of assay: Activation of human TLR7 expressed in HEK293XL assessed as fold induction of NF-kappaB activity at 50 ug/ml after 18 hrs by reporter gene assay relative to control. The method in brief: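 HEK293 cells stably expressing human TLR7 or TLR8, transiently transfected with SEAP reporter plasmid; medium replaced, SIMRA compounds added, 18 h incubation. Supernatant SEAP measured by QuantiBlue; expressed as fold increase in NF-κB activity over PBS control. Tabulated data at 50 μg/mL, representative of three independent experiments.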

Assay [4] relates to Splenocyte. Kind of assay: Immunomodulatory activity in C57BL/6 mouse splenocytes bearing TLR7 receptor assessed as IL12 release at 100 ug/ml after 24 hrs by ELISA. The assay is classed as functional, cell-based. An outline of the steps:
(§2)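 C57BL/6 splenocytes in RPMI 1640 with 10% FBS, penicillin/streptomycin, 2 mM L-glutamine, plated at 5 × 10^6 cells/mL; compounds in PBS added, 37 °C for 24 h. Supernatant IL-12 and IL-6 by ELISA; representative of three independent experiments.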

The test system of assay [5] is Splenocyte. In words: Immunomodulatory activity in C57BL/6 mouse splenocytes bearing TLR7 receptor assessed as IL6 release at 100 ug/ml after 24 hrs by ELISA. It counts as functional, cell-based. An outline of the steps:
as §2
(An ELISA detects its analyte on a solid surface through an enzyme-linked reagent.)

Assay [6] deals with PBMC. In words: Immunomodulatory activity in human PBMC assessed as induction of TNFalpha at 100 ug/ml after 24 hrs. The assay is classed as functional, cell-based. An outline of the steps: as §1

The source made the active and inactive calls. The calls are words filed in the database; no cut-off is given here.

For the compound `Nc1ccn([C@@H]2O[C@H](COP(O)(=S)O[C@H]3[C@@H](O)[C@H](n4ccc(=O)[nH]c4=O)O[C@@H]3COP(O)(=S)O[C@H]3[C@@H](O)[C@H](n4ccc(=O)[nH]c4=O)O[C@@H]3COP(O)(=S)O[C@H]3[C@@H](O)[C@H](n4ccc(N)nc4=O)O[C@@H]3COP(O)(=S)O[C@H]3[C@@H](O)[C@H](n4ccc5c(=O)[nH]c(N)nc54)O[C@@H]3COP(O)(=S)O[C@H]3[C@@H](O)[C@H](n4ccc(=O)[nH]c4=O)O[C@@H]3COP(O)(=S)O[C@H]3[C@@H](O)[C@H](n4ccc(N)nc4=O)O[C@@H]3COP(O)(=S)O[C@H]3[C@@H](O)[C@H](n4ccc5c(=O)[nH]c(N)nc54)O[C@@H]3COP(O)(=S)O[C@H]3[C@@H](O)[C@H](n4ccc(=O)[nH]c4=O)O[C@@H]3CO)[C@@H](OP(O)(=S)OC[C@H]3O[C@@H](n4ccc(=O)[nH]c4=O)[C@H](O)[C@@H]3OP(O)(=S)OC[C@H]3O[C@@H](n4ccc5c(=O)[nH]c(N)nc54)[C@H](O)[C@@H]3OP(O)(=S)OCC(O)COP(O)(=S)O[C@H]3[C@@H](O)[C@H](n4ccc5c(=O)[nH]c(N)nc54)O[C@@H]3COP(O)(=S)O[C@H]3[C@@H](O)[C@H](n4ccc(=O)[nH]c4=O)O[C@@H]3COP(O)(=S)O[C@H]3[C@@H](O)[C@H](n4ccc(N)nc4=O)O[C@@H]3COP(O)(=S)O[C@H]3[C@@H](O)[C@H](n4ccc(=O)[nH]c4=O)O[C@@H]3COP(O)(=S)O[C@H]3[C@@H](O)[C@H](n4ccc(=O)[nH]c4=O)O[C@@H]3COP(O)(=S)O[C@H]3[C@@H](O)[C@H](n4ccc(N)nc4=O)O[C@@H]3COP(O)(=S)O[C@H]3[C@@H](O)[C@H](n4ccc5c(=O)[nH]c(N)nc54)O[C@@H]3COP(O)(=S)O[C@H]3[C@@H](O)[C@H](n4ccc(=O)[nH]c4=O)O[C@@H]3COP(O)(=S)O[C@H]3[C@@H](O)[C@H](n4ccc(N)nc4=O)O[C@@H]3COP(O)(=S)O[C@H]3[C@@H](O)[C@H](n4ccc5c(=O)[nH]c(N)nc54)O[C@@H]3COP(O)(=S)O[C@H]3[C@@H](O)[C@H](n4ccc(=O)[nH]c4=O)O[C@@H]3CO)[C@H]2O)c(=O)n1` (some centres not stated), the outcome in assay [1] was inactive. Further, the figures for the Activity in assay [2] and in assay [6] were 1110 pg/mL and 385 pg/mL, respectively. Further, the fold change (FC) in assay [3] was found to be 16.1. Moreover, the result in assay [4] and in assay [5] was Active.
Take `Nc1ccn([C@@H]2O[C@H](COP(=O)(S)O[C@H]3[C@@H](O)[C@H](n4cnc5c(N)ncnc54)O[C@@H]3COP(=O)(S)O[C@H]3[C@@H](O)[C@H](n4cnc5c(N)ncnc54)O[C@@H]3CO)[C@@H](OP(=O)(S)OC[C@H]3O[C@@H](n4ccc(=O)[nH]c4=O)[C@H](O)[C@@H]3OP(=O)(S)OC[C@H]3O[C@@H](n4ccc5c(=O)[nH]c(N)nc54)[C@H](O)[C@@H]3OP(=O)(S)OC[C@H]3O[C@@H](n4cnc5c(N)ncnc54)[C@H](O)[C@@H]3OP(=O)(S)OC[C@H]3O[C@@H](n4ccc(N)nc4=O)[C@H](O)[C@@H]3OP(=O)(S)OC[C@H]3O[C@@H](n4ccc5c(=O)[nH]c(N)nc54)[C@H](O)[C@@H]3OP(=O)(S)OC[C@H]3O[C@@H](n4ccc(N)nc4=O)[C@H](O)[C@@H]3OP(=O)(S)OC[C@H]3O[C@@H](n4ccc(=O)[nH]c4=O)[C@H](O)[C@@H]3OP(=O)(S)OC[C@H]3O[C@@H](n4ccc5c(=O)[nH]c(N)nc54)[C@H](O)[C@@H]3OP(=O)(S)OCC(O)COP(=O)(S)O[C@H]3[C@@H](O)[C@H](n4ccc5c(=O)[nH]c(N)nc54)O[C@@H]3COP(=O)(S)O[C@H]3[C@@H](O)[C@H](n4ccc(=O)[nH]c4=O)O[C@@H]3COP(=O)(S)O[C@H]3[C@@H](O)[C@H](n4ccc(N)nc4=O)O[C@@H]3COP(=O)(S)O[C@H]3[C@@H](O)[C@H](n4ccc5c(=O)[nH]c(N)nc54)O[C@@H]3COP(=O)(S)O[C@H]3[C@@H](O)[C@H](n4ccc(N)nc4=O)O[C@@H]3COP(=O)(S)O[C@H]3[C@@H](O)[C@H](n4cnc5c(N)ncnc54)O[C@@H]3COP(=O)(S)O[C@H]3[C@@H](O)[C@H](n4ccc5c(=O)[nH]c(N)nc54)O[C@@H]3COP(=O)(S)O[C@H]3[C@@H](O)[C@H](n4ccc(=O)[nH]c4=O)O[C@@H]3COP(=O)(S)O[C@H]3[C@@H](O)[C@H](n4ccc(N)nc4=O)O[C@@H]3COP(=O)(S)O[C@H]3[C@@H](O)[C@H](n4cnc5c(N)ncnc54)O[C@@H]3COP(=O)(S)O[C@H]3[C@@H](O)[C@H](n4cnc5c(N)ncnc54)O[C@@H]3CO)[C@H]2O)c(=O)n1` (some centres not stated): the result in assay [1] was inactive. The Activity in assay [2] turned out to be 154 pg/mL; in assay [6], 0 pg/mL. Further, in assay [3], the fold change (FC) was 18.4. Besides, the result in assay [4] and in assay [5] was Active.

For the origin of these results see ChEMBL document CHEMBL1154352, “Toll-like receptor 7 selective synthetic oligoribonucleotide agonists: synthesis and structure-activity relationship studies” (J Med Chem, 2009).
